Source: ChEMBL document CHEMBL1144182, “Antimicrobial and cytotoxic arylazoenamines. Part III: antiviral activity of selected classes of arylazoenamines” (Bioorg Med Chem, 2008)
Calls of active or inactive are those of the source. The rule behind the calls is not given here.

Columns and labels:
Coxsackievirus B2 = experiment: Antiviral activity against CVB2 infected in Vero76 cells assessed as reduction in virus plaque formation after 4 days by MTT assay; type: functional, organism-based; details: Enterovirus B, Vero 76, 96 h
Poliovirus 1 = experiment: Antiviral activity against Sb1 virus infected in Vero76 cells assessed as reduction in virus plaque formation after 4 days by MTT assay; type: functional, organism-based; details: Enterovirus C, Sabin, Vero 76, 96 h
[1] = Cytotoxicity against mock-infected BHK cells assessed as reduction in cell viability after 96 hrs by MTT assay; type: cell-based, Mesocricetus auratus; details: hamster
In short: (§1)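 Cytotoxicity run in parallel with the antiviral assays. MDBK seeded at 6 × 10^5 and BHK at 1 × 10^6 cells/mL in maintenance medium with or without serial compound dilutions. Incubated 48–96 h at 37 °C, 5% CO2, then viability read by MTT. CC50 is the concentration reducing mock-infected cell viability by 50%.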

[2] = Cytotoxicity against mock-infected african green monkey Vero76 cells assessed as reduction in cell viability after 96 hrs by MTT assay; type: cell-based, Vero; details: chlorocebus sabaeus
[3] = tested on: Bovine viral diarrhea virus 1; experiment: Antiviral activity against BVDV infected in MDBK cells assessed as protection against virus-induced cytopathogenicity after 4 days by MTT assay; type: functional, organism-based; details: Bovine viral diarrhea virus isolates and strains, 96 h
In short: (§2)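 MDBK (BVDV) or BHK-21 (YFV) cells were seeded at 3 × 10^4 or 5 × 10^4 cells/well respectively and grown overnight to confluent monolayers at 37 °C in 5% CO2. Monolayers were infected at m.o.i. 0.01 in serum-free medium. After 1 h, MEM Earle's with 1% FCS was added, with or without serial compound dilutions. After 3–4 days at 37 °C, viability was read by MTT. EC50 was taken as 50% protection from virus-induced cytopathogenicity.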

[4] = tested on: Respiratory syncytial virus; experiment: Antiviral activity against RSV infected in Vero76 cells assessed as reduction in virus plaque formation after 4 days by MTT assay; type: functional, organism-based; details: human respiratory syncytial virus, Vero 76, 96 h
Yellow fever virus = experiment: Antiviral activity against YFV infected in BHK21 cells assessed as protection against virus-induced cytopathogenicity after 4 days by MTT assay; type: functional, organism-based; details: BHK-21, 96 h; in short: as §2
[5] = Cytotoxicity against mock-infected MDBK cells assessed as reduction in cell viability after 96 hrs by MTT assay; type: cell-based, Bos taurus; details: cattle; in short: as §1
[6] = tested on: Human immunodeficiency virus 1; experiment: Antiviral activity against HIV1 infected in MT4 cells assessed as virus-induced cytopathogenicity after 4 days; type: functional, organism-based
[7] = Cytotoxicity against mock-infected human MT4 cells assessed as reduction in cell viability after 96 hrs by MTT assay; type: cell-based
In short: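 Exponentially growing MT-4 cells seeded at 1 × 10^5 cells/mL in RPMI-1640 with 10% FCS, penicillin and streptomycin, with or without serial compound dilutions. Incubated at 37 °C, 5% CO2; viability read by MTT after 96 h. CC50 is the concentration reducing mock-infected cell viability by 50%.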

[8] = tested on: Vesicular stomatitis virus; experiment: Antiviral activity against VSV infected in Vero76 cells assessed as reduction in virus plaque formation after 4 days by MTT assay; type: functional, organism-based; details: Vero 76
Vaccinia virus = experiment: Antiviral activity against VV infected in Vero76 cells assessed as reduction in virus plaque formation after 4 days by MTT assay; type: functional, organism-based; details: Orthopoxvirus vaccinia; Vero 76

Row | Compound | EC50 (Coxsackievirus B2) | EC50 (Poliovirus 1) | CC50 at 96 h [1] | CC50 at 96 h [2] | EC50 [3] | EC50 [4] | EC50 (Yellow fever virus) | CC50 at 96 h [5] | Activity [6] | CC50 at 96 h [7] | Activity [8] | Activity (Vaccinia virus)
1 | C(=C\N1CCCC1)/N=N/c1ccccc1 | 4 µM | > 70 µM | 82 µM | 70 µM | > 63 µM | 30 µM | > 82 µM | 63 µM | inactive | 8 µM | inactive | inactive
2 | Clc1ccccc1N1CCN(/C=C/N=N/c2ccccc2)CC1 | 5 µM | > 14 µM | 69 µM | 14 µM | > 13 µM | 5 µM | > 69 µM | 13 µM | inactive | 16 µM | inactive | inactive
3 | CN1C=C(/N=N/c2cccc(Cl)c2)CCC1 | 34 µM | > 75 µM | 85 µM | 75 µM | 12 µM | 40 µM | > 85 µM | 87 µM | inactive | > 100 µM | inactive | inactive
4 | CN1C=C(/N=N/c2ccc(Cl)c([N+](=O)[O-])c2)CCC1 | > 100 µM | > 100 µM | > 100 µM | > 100 µM | > 61 µM | > 100 µM | > 100 µM | 61 µM | inactive | 71 µM | inactive | inactive
5 | CN1CCC/C1=C\N=N\c1ccc(F)cc1 | > 75 µM | > 75 µM | 80 µM | 75 µM | 18 µM | 12 µM | 36 µM | 59 µM | inactive | 100 µM | inactive | inactive
6 | CN1C=C(/N=N/c2ccc([N+](=O)[O-])cc2)CCC1 | > 100 µM | > 100 µM | > 100 µM | > 100 µM | 11 µM | > 100 µM | > 100 µM | 62 µM | inactive | > 100 µM | inactive | inactive
7 | c1ccc2c(/N=N\C3=C4CCCCN4CCC3)cccc2c1 | > 90 µM | > 90 µM | 20 µM | 90 µM | 6 µM | > 90 µM | > 20 µM | > 100 µM | inactive | 12 µM | inactive | inactive
8 | CN1CCC/C1=C\N=N\c1ccc(Br)c(C(F)(F)F)c1 | 100 µM | 60 µM | > 100 µM | ≥ 100 µM | 46 µM | > 100 µM | > 100 µM | > 100 µM | inactive | 24 µM | inactive | inactive
9 | Cc1ccc(/N=N/C2=CN(C)CCC2)cc1 | > 71 µM | 25 µM | > 100 µM | 71 µM | > 100 µM | > 71 µM | > 100 µM | > 100 µM | inactive | > 100 µM | inactive | inactive
10 | CN1C=C(/N=N/c2c(F)c(F)c(F)c(F)c2F)CCC1 | > 100 µM | > 100 µM | > 100 µM | > 100 µM | > 100 µM | > 100 µM | > 100 µM | > 100 µM | inactive | > 100 µM | inactive | inactive
11 | C(=C\N1CCN(c2ncccn2)CC1)/N=N/c1ccccc1 | 0.9 µM | > 55 µM | 100 µM | 55 µM | > 10 µM | 5 µM | > 100 µM | 10 µM | inactive | 17 µM | inactive | inactive
12 | C(=C\N1CCCCC1)/N=N/c1ccccc1 | 7 µM | > 15 µM | 67 µM | 15 µM | > 7 µM | > 15 µM | 23 µM | 7 µM | inactive | 2 µM | inactive | inactive
13 | O=[N+]([O-])c1cccc(/N=N\C2=C3CCCCN3CCC2)c1 | 71 µM | 20 µM | 87 µM | 90 µM | 100 µM | > 90 µM | > 87 µM | > 100 µM | inactive | 37 µM | inactive | inactive
14 | c1ccc2c(/N=N\C3=C4CCCN4CCC3)cccc2c1 | 44 µM | > 90 µM | 51 µM | 90 µM | 3.5 µM | > 90 µM | > 51 µM | 91 µM | inactive | 18 µM | inactive | inactive
15 | Clc1ccc(/N=N\C2=C3CCCCN3CCC2)cc1 | 19 µM | > 80 µM | 69 µM | 80 µM | > 60 µM | 25 µM | > 69 µM | 60 µM | inactive | 42 µM | inactive | inactive
16 | O=[N+]([O-])c1ccc(N2CCN(/C=C/N=N/c3ccccc3)CC2)cc1 | 14 µM | > 45 µM | 48 µM | 45 µM | > 20 µM | 13 µM | 12 µM | 20 µM | inactive | 41 µM | inactive | inactive
17 | FC(F)(F)c1cc(/N=N/C=C2\CCCN2Cc2ccccc2)ccc1Cl | 30 µM | > 80 µM | 22 µM | 80 µM | > 14 µM | > 80 µM | > 22 µM | 14 µM | inactive | 20 µM | inactive | inactive
18 | CN1C=C(/N=N/c2ccccc2)CCC1 | > 100 µM | > 100 µM | > 100 µM | ≥ 100 µM | > 100 µM | 75 µM | > 100 µM | > 100 µM | inactive | > 100 µM | inactive | inactive
19 | Cc1ccc(/N=N/C=C2\CCCN2Cc2ccccc2)cc1 | 8 µM | > 50 µM | 25 µM | 50 µM | > 22 µM | > 50 µM | > 25 µM | 22 µM | inactive | 10 µM | inactive | inactive
20 | Cc1ccc(/N=N/C=C2\CCCN2C)cc1 | 60 µM | > 100 µM | > 100 µM | > 100 µM | 20 µM | > 100 µM | > 100 µM | > 100 µM | inactive | > 100 µM | inactive | inactive
21 | CCOC(=O)N1CCN(/C=C/N=N/c2ccccc2)CC1 | 12 µM | > 30 µM | > 100 µM | 30 µM | > 13 µM | 4 µM | > 100 µM | 13 µM | inactive | 17 µM | inactive | inactive
